Here are results for 3 compounds from ChEMBL document CHEMBL5653631, “A Potent and Selective ULK1 Inhibitor Suppresses Autophagy and Sensitizes Cancer Cells to Nutrient Stress” (iScience, 2018).

Molecules are shown by their SMILES.

Usually inhibition stands for the share of the control response that was lost under treatment.

In assay [1] the target is Serine-protein kinase ATM (Homo sapiens) (UniProt Q13315). As to the kind of experiment: Inhibition of human recombinant ATM at 40 nM related to control ULK1. Summed up: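 Radiometric activity assays in a panel of 327 human recombinant kinases, each run in duplicate at one inhibitor concentration. Activity remaining is expressed as percent of vehicle control, and percent inhibition is calculated as 100% minus percent activity remaining.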

The target of assay [2] is Tyrosine-protein kinase Fyn (Homo sapiens) (UniProt P06241). As to the kind of experiment: Inhibition of human recombinant FYN at 40 nM related to control ULK1.
Assay [3] concerns the target Protein-tyrosine kinase 6 (Homo sapiens) (UniProt Q13882). Put plainly: Inhibition of human recombinant BRK at 40 nM related to control ULK1.
Assay [4] deals with Insulin-like growth factor 1 receptor (Homo sapiens) (UniProt P08069). As to the kind of experiment: Inhibition of human recombinant IGF1R at 500 nM related to control ULK1.
Assay [5] deals with T1, Serine/threonine-protein kinase BRSK1 (Homo sapiens) (UniProt Q8TDC3).
T1 sequence (whole entry): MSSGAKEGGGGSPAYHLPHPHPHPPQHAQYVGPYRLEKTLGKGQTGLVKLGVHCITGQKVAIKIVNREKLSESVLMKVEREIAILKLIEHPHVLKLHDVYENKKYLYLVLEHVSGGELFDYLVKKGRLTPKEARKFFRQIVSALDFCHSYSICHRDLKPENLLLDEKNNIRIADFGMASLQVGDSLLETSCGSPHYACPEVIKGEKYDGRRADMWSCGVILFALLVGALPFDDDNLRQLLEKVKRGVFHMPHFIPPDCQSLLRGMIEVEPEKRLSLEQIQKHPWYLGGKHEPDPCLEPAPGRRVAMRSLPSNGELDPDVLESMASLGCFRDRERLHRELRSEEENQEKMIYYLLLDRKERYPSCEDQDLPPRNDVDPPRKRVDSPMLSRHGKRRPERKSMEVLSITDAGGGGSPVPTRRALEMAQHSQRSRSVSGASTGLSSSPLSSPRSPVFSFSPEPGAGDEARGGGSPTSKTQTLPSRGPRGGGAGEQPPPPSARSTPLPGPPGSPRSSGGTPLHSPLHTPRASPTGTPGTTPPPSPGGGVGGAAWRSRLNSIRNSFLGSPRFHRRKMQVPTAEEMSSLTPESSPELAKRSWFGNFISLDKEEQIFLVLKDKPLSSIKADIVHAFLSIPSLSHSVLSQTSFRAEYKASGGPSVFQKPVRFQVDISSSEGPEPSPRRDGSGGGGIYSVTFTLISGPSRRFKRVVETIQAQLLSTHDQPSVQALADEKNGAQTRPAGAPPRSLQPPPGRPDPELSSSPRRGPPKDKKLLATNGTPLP
Put plainly: Inhibition of human recombinant BRSK1 at 15 nM related to control ULK1.

For assay [6], the target named is Cyclin-dependent kinase 4 (Homo sapiens) (UniProt P11802). Put plainly: Inhibition of human recombinant CDK4 at 15 nM related to control ULK1.
In assay [7] the target is T2, Serine/threonine-protein kinase A-Raf (Homo sapiens) (UniProt P10398).
T2 sequence (whole entry): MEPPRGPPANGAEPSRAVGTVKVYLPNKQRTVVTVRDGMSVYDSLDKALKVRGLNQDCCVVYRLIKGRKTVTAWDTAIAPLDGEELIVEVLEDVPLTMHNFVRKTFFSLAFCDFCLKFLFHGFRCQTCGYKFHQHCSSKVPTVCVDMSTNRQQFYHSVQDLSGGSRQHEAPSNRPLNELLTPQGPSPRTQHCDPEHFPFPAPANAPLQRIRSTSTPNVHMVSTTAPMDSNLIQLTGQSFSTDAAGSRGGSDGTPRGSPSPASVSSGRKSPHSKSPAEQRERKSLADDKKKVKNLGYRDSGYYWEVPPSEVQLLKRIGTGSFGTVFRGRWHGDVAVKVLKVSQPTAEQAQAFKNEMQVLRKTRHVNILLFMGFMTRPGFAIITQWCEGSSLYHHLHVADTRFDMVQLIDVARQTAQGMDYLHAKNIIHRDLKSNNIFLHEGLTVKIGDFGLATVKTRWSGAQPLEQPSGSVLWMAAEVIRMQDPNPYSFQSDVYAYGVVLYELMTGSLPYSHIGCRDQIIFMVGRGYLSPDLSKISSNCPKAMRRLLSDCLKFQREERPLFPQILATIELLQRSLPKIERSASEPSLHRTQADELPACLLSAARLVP
As to the kind of experiment: Inhibition of human recombinant ARAF at 15 nM related to control ULK1. Summed up:
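Panel of 327 recombinant human kinases, each assayed in vitro by radiometric activity assay in duplicate at a single inhibitor concentration per compound, chosen with reference to its ULK1 inhibition. Activity remaining was expressed as percent of vehicle control, and percent inhibition was calculated as 100 minus percent activity remaining.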

Assay [8] deals with Serine/threonine-protein kinase PLK2 (Homo sapiens) (UniProt Q9NYY3). As to the kind of experiment: Inhibition of human recombinant PLK2 at 15 nM in presence of ATP by radiometric assay relative to control.
For assay [9], the target named is Macrophage colony-stimulating factor 1 receptor (Homo sapiens) (UniProt P07333). Put plainly: Inhibition of human recombinant FMS at 15 nM related to control ULK1.

Sequence of Serine-protein kinase ATM (Homo sapiens) (Q13315 whole entry): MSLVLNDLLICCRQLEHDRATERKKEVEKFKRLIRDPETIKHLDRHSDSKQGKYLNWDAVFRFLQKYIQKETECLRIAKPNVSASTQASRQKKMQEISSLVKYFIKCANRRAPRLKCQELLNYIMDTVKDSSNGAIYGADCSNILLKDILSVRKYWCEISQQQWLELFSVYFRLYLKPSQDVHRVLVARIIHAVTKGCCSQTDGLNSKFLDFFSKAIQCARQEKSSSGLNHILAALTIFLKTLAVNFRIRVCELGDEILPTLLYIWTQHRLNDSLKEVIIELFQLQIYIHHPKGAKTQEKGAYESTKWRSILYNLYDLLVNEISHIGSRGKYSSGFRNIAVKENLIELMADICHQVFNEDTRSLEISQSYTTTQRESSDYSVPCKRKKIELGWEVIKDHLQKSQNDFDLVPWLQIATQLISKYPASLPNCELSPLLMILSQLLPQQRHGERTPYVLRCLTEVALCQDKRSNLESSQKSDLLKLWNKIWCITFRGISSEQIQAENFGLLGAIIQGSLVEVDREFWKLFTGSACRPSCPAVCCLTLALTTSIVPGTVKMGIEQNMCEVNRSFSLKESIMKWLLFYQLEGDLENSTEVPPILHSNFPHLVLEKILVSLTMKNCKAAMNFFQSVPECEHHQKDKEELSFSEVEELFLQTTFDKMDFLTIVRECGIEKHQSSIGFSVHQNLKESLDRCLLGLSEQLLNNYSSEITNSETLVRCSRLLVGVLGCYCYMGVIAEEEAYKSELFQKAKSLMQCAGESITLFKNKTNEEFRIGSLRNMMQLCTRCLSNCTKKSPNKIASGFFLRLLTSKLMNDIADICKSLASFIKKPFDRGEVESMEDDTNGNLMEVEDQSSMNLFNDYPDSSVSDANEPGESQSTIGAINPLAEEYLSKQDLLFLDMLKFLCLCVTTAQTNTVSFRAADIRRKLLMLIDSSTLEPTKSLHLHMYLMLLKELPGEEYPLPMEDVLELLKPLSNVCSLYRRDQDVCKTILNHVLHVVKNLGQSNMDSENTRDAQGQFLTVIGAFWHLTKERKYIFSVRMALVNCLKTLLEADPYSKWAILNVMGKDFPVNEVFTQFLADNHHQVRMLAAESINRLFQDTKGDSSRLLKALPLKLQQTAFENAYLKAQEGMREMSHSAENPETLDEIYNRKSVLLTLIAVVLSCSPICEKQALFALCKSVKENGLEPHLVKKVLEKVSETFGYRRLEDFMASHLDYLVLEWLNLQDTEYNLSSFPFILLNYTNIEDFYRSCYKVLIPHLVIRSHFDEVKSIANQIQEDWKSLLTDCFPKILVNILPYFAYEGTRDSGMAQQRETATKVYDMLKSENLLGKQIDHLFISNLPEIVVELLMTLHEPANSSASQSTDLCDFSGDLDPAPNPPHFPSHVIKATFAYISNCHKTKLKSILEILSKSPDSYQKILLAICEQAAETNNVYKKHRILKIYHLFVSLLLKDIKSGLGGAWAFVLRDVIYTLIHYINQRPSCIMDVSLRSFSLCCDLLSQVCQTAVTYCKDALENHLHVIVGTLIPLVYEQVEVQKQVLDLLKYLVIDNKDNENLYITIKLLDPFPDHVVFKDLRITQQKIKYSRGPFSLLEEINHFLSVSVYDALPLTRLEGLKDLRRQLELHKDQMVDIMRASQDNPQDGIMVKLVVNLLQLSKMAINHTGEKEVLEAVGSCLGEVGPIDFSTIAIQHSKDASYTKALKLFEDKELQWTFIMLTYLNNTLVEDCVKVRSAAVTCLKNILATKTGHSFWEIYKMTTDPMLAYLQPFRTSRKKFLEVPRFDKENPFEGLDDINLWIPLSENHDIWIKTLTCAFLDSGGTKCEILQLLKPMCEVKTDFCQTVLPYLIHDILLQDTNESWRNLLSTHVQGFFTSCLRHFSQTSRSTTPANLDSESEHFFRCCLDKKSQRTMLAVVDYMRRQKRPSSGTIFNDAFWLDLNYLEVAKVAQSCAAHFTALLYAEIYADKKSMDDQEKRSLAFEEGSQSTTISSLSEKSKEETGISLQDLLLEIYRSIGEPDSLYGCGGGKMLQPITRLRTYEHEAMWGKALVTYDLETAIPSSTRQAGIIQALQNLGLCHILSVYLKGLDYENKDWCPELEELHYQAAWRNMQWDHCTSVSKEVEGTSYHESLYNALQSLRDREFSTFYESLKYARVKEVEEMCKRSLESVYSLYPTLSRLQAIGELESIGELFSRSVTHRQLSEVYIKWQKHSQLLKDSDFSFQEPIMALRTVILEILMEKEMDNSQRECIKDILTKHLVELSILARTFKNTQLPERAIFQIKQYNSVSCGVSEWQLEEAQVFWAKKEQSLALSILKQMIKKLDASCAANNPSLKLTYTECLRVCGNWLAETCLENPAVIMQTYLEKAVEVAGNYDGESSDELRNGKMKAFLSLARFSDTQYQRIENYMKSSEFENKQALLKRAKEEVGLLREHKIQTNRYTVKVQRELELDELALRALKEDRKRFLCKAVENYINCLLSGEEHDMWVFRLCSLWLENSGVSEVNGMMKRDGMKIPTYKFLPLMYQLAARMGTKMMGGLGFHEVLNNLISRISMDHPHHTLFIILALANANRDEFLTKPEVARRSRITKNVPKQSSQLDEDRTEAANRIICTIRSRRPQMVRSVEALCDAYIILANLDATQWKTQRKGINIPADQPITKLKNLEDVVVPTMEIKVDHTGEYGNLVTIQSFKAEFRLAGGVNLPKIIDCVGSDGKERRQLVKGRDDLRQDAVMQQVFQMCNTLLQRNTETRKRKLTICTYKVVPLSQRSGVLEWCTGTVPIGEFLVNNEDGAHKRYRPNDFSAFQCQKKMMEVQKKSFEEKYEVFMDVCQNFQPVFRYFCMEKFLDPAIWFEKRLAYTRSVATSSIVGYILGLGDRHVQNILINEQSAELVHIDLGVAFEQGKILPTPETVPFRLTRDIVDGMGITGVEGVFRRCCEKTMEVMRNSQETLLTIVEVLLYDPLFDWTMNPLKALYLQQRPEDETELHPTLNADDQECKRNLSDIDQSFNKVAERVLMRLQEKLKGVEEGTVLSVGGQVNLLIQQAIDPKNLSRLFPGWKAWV
Sequence of Cyclin-dependent kinase 4 (Homo sapiens) (P11802 whole entry): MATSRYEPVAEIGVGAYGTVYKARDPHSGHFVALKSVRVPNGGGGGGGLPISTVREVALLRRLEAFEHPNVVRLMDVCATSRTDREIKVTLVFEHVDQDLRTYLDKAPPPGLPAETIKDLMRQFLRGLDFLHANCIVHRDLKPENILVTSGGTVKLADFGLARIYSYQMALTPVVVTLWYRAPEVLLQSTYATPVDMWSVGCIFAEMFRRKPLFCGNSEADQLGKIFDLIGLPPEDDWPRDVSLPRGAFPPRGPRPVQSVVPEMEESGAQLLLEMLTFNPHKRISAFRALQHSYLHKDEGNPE
Sequence of Serine/threonine-protein kinase PLK2 (Homo sapiens) (Q9NYY3 whole entry, looked up): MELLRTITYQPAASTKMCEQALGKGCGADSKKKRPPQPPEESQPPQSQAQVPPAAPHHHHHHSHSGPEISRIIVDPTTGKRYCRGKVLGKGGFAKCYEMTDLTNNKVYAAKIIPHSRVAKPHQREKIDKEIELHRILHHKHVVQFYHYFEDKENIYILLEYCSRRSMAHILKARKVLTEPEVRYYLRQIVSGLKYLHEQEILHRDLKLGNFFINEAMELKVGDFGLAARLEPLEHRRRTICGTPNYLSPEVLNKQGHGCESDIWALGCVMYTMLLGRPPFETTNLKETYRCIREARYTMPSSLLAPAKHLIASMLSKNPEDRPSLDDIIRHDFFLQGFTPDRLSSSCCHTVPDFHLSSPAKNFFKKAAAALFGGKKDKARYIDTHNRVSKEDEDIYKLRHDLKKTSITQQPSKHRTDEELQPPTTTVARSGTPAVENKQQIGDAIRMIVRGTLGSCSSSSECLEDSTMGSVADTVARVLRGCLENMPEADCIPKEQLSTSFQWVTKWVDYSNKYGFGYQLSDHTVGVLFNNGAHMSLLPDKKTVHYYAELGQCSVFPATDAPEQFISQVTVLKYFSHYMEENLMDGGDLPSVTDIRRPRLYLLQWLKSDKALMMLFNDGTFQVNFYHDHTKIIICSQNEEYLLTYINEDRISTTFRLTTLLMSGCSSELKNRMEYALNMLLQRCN
Sequence of Protein-tyrosine kinase 6 (Homo sapiens) (Q13882 whole entry, looked up): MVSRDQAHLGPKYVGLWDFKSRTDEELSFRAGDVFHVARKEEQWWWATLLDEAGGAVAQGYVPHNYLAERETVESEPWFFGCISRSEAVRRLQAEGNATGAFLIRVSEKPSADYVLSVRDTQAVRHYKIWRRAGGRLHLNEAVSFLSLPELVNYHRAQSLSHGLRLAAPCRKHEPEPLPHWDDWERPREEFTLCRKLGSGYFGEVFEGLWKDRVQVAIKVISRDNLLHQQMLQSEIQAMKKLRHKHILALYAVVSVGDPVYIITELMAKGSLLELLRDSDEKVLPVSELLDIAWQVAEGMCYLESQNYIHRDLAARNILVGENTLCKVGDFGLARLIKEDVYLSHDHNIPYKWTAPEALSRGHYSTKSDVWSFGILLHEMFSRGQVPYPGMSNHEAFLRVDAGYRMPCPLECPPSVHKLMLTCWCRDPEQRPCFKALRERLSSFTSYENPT
Sequence of Tyrosine-protein kinase Fyn (Homo sapiens) (P06241 2-537 limits assumed): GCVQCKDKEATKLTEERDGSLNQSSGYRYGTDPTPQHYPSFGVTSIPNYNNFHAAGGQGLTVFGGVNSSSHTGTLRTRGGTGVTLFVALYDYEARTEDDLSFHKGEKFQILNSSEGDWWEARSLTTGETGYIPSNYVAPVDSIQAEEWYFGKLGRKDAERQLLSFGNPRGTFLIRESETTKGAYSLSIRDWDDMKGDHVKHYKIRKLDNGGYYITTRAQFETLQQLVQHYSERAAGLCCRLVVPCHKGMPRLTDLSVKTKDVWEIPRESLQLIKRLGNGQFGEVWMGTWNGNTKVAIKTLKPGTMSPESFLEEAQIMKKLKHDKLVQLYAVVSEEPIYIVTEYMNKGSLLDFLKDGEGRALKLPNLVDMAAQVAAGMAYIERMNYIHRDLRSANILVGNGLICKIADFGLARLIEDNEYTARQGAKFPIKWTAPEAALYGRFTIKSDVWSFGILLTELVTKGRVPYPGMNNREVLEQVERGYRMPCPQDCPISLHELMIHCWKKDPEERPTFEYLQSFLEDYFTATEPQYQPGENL

Take `O=C(N[C@@H](C1CC1)C(F)(F)F)c1cc(-c2cnn3cc(-c4ccc(F)cc4)cnc23)cs1`: the fold change (FC) in assay [1] stood at 0.07; in [2], 0; in [3], 0.

With `CNC(=O)c1ccccc1Oc1nc(Nc2cc(OC)c(OC)c(OC)c2)ncc1Br`, in [4], the fold change (FC) is 0.04.

Regarding `CC(C)[C@H](NC(=O)c1cc(-c2cnn3cc(-c4ccc(OCCN5CCCCC5)cc4)cnc23)cs1)C(F)(F)F`, the fold change (FC) in assay [5] is 0.15; in assay [6] it was 0.13; in [7], 0.07; in assay [9], 0.19. For the same compound, the inhibition in assay [8] came to 4%.
